# Source: PubChem BioAssay
# Sampled rows, rich in hits. Any-hit rate of the full collection: about 1.5%.
# NR2E3 ag-1 – inhibitors of NR2E3-RetCOR corepressor binding, primary screen, NR2E3 agonist project, biochemical, TR-FRET, GST-NR2E3, biotin-RetCOR; Photoreceptor-specific nuclear receptor (Homo sapiens), Q9Y5X4; 1536-well; actives 0.12% (n = 320,000); inhibition of corepressor binding, % at 4.78 µM; AID 2300, 2010;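 active means percent inhibition above the cutoff of mean plus 3 SD of all tested compounds, set per screening campaign, cut at about 20% in these data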
#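 System: GST-NR2E3 and biotin-RetCOR proteins; probe or stimulus: 7 nM biotin-RetCOR; doses: compound at 4.8 µM, single dose; schedule: Compound–protein incubation for 5 h at 4 °C; detection: time-resolved FRET; read-out: percent inhibition; controls: biotin wells as high control, 0.6% DMSO wells as low control; format: 1536-well plates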
# NR2E3 ag-2 – NR2E3 agonists in two-hybrid cells, primary screen, cell-based, luminescence, CHO-S, Gal4-NCOR/VP16-NR2E3. inhibition of corepressor binding, % at 3.98 µM. AID 602229, 2012. luciferase. Photoreceptor-specific nuclear receptor (Homo sapiens), Q9Y5X4. actives 0.35% (n = 360,000);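 active means inhibition above the mean of all tested compounds plus 3 SD, cut at about 70% in these data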;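 further: higher means lower luciferase signal from less NR2E3 corepressor binding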
# Rev-erbA mod – modulators of Rev-erb alpha DNA binding, primary screen, biochemical, FITC-DNA, fluorescence polarization, uHTS; Nuclear receptor subfamily 1 group D member 1 (Homo sapiens), P20393; Rev-erbα–FITC-DNA binding, 90 min; activity, % at 10 µM; actives 0.79% (n = 370,000);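 active means activity above about 14%, limit read from the data; passing the limit was not always enough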
# Target sequence (P20393 whole entry, looked up): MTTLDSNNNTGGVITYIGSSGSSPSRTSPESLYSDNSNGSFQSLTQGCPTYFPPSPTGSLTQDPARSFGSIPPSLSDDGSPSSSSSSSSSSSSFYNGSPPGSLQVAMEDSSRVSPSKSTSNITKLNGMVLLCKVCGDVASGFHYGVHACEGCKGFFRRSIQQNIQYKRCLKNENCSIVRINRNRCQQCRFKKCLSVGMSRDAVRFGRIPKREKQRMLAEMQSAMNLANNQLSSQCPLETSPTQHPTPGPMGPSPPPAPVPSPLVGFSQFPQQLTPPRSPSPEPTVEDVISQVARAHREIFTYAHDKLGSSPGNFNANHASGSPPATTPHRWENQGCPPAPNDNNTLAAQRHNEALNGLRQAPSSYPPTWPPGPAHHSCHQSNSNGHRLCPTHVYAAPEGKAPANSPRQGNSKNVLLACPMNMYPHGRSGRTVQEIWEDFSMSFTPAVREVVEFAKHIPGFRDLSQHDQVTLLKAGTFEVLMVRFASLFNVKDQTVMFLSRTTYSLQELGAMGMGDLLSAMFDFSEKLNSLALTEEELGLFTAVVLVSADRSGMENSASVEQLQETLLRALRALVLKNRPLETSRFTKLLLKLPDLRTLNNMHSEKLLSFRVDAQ
# PG9 Ab binder – binders of HIV-1 gp120 antibody PG9, primary screen, biochemical, TR-FRET; inhibition, % at 6.7 µM; actives 0.43% (n = 360,000); TR-FRET gp120-PG9 antibody binding; HIV-1 gp120 / PG9 antibody interaction; in the data active means inhibition above about 8.5%
# Rev-erbA confirm – modulators of Rev-erb alpha DNA binding, confirmation, biochemical, FITC-DNA, fluorescence polarization, single point; shares compounds with Rev-erbA mod; 90 min; activation, % at 25 µM; actives 61% (n = 3,000);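 active means activation at or above a set limit, or at least 3 SD above the negative control mean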
# RORg DNA counter – modulation of RORgamma DNA binding, dose response, counter-screen for Rev-erb alpha modulator project, biochemical, fluorescence polarization, FITC-DNA | AID 1259320, 2017 | purified RORgamma protein-FITC-DNA binding | actives 8% (n = 910) | IC50, µM | shares compounds with Rev-erbA mod;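 active means Compounds whose fitted half-maximal concentration for disrupting protein-DNA binding is below 10 micromolar; the record names Rev-erb in its text, so the target is in doubt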
# A number is an active result; - = inactive; . = not tested or not shown.
SMILES,NR2E3 ag-1,NR2E3 ag-2,Rev-erbA mod,PG9 Ab binder,Rev-erbA confirm,others
CCn1c(COc2ccc(=O)n(-c3ccccc3)n2)nnc1SCC(=O)OC,-,-,-,-,.,
COc1ccc2cc(CCN3C(=O)c4ccccc4C3=O)c(=O)[nH]c2c1,-,-,28,-,20,
Cc1cccc(Cn2cc(COC(=O)NCC(C)C)nn2)c1,.,.,-,.,.,
COc1ccccc1NS(=O)(=O)c1ccc2oc(SCC(C)=O)nc2c1,-,-,-,-,.,
O=C1c2cccc3c(N4CCCCC4)ccc(c23)C(=O)N1c1ccccn1,-,-,-,-,.,
c1ccc(CNc2nc(NCCOc3ccccc3)c3sccc3n2)cc1,.,-,-,-,.,
Cc1cc(C)c(C(=O)/C=C/C=C/c2ccccc2)c(=O)[nH]1,-,-,-,-,.,
O=C(NCCc1ccc(F)cc1)Nc1ccc([N+](=O)[O-])cc1,.,-,-,-,.,
CCc1cc2cc(C(=O)N3CCN(Cc4ccccc4)CC3)sc2s1,-,-,-,-,.,
CC(C)=CC(=O)O[C@@H]1Cc2c(ccc3ccc(=O)oc23)OC1(C)C,.,-,26,-,23,
O=c1[nH]nc(Cc2ccc(-c3ccccc3Cl)o2)c2ccccc12,-,-,33.7,-,16.6,
Cc1cc2cc3c(cc2nc1SCC(=O)Nc1ccccc1)CCC3,-,-,33,-,-,
COc1cccc(C(=O)Nc2ccc(-c3nc4ccccc4o3)c(O)c2)c1,-,-,85.5,-,64.3,RORg DNA counter=-
O=C(Nc1c(Cl)cccc1Cl)c1ccc(-c2ccccc2)cc1,-,-,-,-,.,
N#C/C(=N\Nc1ccc([N+](=O)[O-])cc1)C(N)=S,-,-,35.4,-,29.2,
O=C(COC(=O)c1cc(Cl)ccc1[N+](=O)[O-])NCc1ccc(Cl)cc1Cl,-,-,-,-,.,
CCCCNC(=O)c1cc2nc3c(c(C(F)(F)F)n2n1)CCc1ccccc1-3,-,-,30,-,-,
O=c1ccnc(Nc2ccc3c(c2)OCCO3)[nH]1,-,-,-,-,.,
CCCn1c(N)c(C(=O)CSc2nc3ccccc3c(=O)n2Cc2ccccc2)c(=O)[nH]c1=O,-,-,73.8,-,61.4,
CC(C)(C)c1ccc(C(=O)OCC(=O)N2CCC(c3ccccc3)=N2)cc1,-,-,14,-,-,
C=CCN(CC#Cc1cccnc1)Cc1ccc(OC)cc1OC,.,.,-,.,.,
COC(=O)c1sc2nc3c(cc2c1N)C(=O)CC(C)(C)C3,-,-,70,-,44,RORg DNA counter=-
CC1(Cc2ccccc2C#N)C(=O)Nc2ccc(OC(F)(F)F)cc21 (stereo not given),.,-,28.2,-,25.9,
C=COC(=O)c1sc2nc(C)cc(C)c2c1N,-,-,24.3,-,-,
CC(=O)c1cc2c(cc1NC(=O)c1ccc(C)cc1)OCCO2,-,-,28,-,-,
SMILES,NR2E3 ag-1,NR2E3 ag-2,Rev-erbA mod,PG9 Ab binder,Rev-erbA confirm,others
CC(CC=O)CCCC(C)(C)O (stereo not given),.,.,-,.,.,
Cc1ccc(S(=O)(=O)c2nnn3c2nc(Nc2cccc(C)c2)c2ccccc23)cc1,-,-,29,-,-,
CCN(C(=O)COC(=O)/C(C#N)=C/c1ccc(N(C)C)cc1)C1CCS(=O)(=O)C1 (stereo not given),.,-,-,-,.,
CCC(C)C(=O)O[C@H]1C[C@H](O)C=C2C=C[C@H](C)[C@H](CC[C@@H](O)C[C@@H](O)CC(=O)O)C21 (stereo not given in full),.,.,-,.,.,
O=C(CSc1nc2ccccc2c(=O)n1-c1ccc(F)cc1)Nc1ccc(N2CCOCC2)cc1,-,-,-,-,.,
COC(=O)C[C@@H]1CC[C@H]2[C@@H](COc3ccc(NC(=O)Nc4ccccc4Cl)cc3C(=O)N2C)O1,.,.,-,.,.,
COc1cccc(NC(=O)Nc2c(-c3ccc(F)cc3)nc3ncccn23)c1,.,.,-,.,.,
CCCCNc1ccc2c3c(cccc13)C(=O)N(CCCC)C2=O,.,-,108,-,128,RORg DNA counter=-
Cc1cc2oc(=O)cc(-c3ccccc3)c2c(C)c1-c1ccc(O)cc1,.,-,17,-,-,
COc1cc2[nH]c(=O)c(C(=O)NCc3ccc(F)cc3)c(O)c2cc1OC,.,-,25.2,-,18.8,
O=C(Nc1ccc(F)cc1F)C1CCN(c2ncnc3c2sc2cccc(F)c23)CC1,-,-,32.6,-,27.3,
COC(=O)c1cn(NC(=O)Cc2ccc(OC)c(OC)c2)c(=O)c2ccccc12,-,-,12,-,-,
COC(=O)[C@H](C)N(Cc1cn(Cc2ccccc2)nn1)S(=O)(=O)c1ccccc1Br,.,.,-,.,.,
CCOC(=O)c1c(C)nc2sc3c(=O)n(-c4ccc(C(C)=O)cc4)cnc3c2c1-c1ccc(OC)cc1,-,-,31,-,19,
O=C(Nc1cccc(Cl)c1)OCCN1CCCC12CCC(c1ccccc1)CC2 (stereo not given),.,.,-,.,.,
CCCCCCCCN1C(=O)[C@@H](CC(=O)NCCCOC)C[C@@]2(C(=O)OC)C1=C[C@H](C(C)C)O[C@@H]2C1CC1,.,.,-,.,.,
N#C/C(=C/C1=C(N2CCOCC2)C(=C/c2ccc(Cl)cc2)/CC1)C(=O)Nc1ccccc1F,.,-,27,-,-,
CC(C)CCNC(=O)c1ccc(Cn2c(=S)[nH]c3ccccc3c2=O)cc1,-,-,28.9,-,26.0,
CCN1C(=O)/C(=C\N2CCN(c3ccc(F)cc3)CC2)SC1=S,-,-,212.7,-,250.9,RORg DNA counter=-
Cc1ccc(-c2c(C#N)c(N)nc3c2CCCCC3)cc1,-,-,31,-,20,
O=C(CSc1ncnc2c1oc1ccccc12)Nc1ccc2c(c1)OCCO2,-,-,676,-,569,RORg DNA counter=-
Cc1cc(C)n(-c2nc(Nc3ccccc3C)nc(-n3nc(C)cc3C)n2)n1,-,.,-,-,.,
CC(=O)c1sc(NC(=O)c2ccccc2F)nc1-c1ccccc1,-,-,17,-,-,
Cc1ccc(-n2c(SCC(=O)Nc3cccc(C)c3)nc3c(oc4ccccc43)c2=O)cc1,-,.,79,-,125,RORg DNA counter=-
O=c1c2cc(Br)ccc2[nH]c(=S)n1Cc1ccccn1,-,-,-,-,.,
